Assay results from ChEMBL document CHEMBL1142436, “Design and synthesis of 4-substituted indolo[3,2-e][1,2,3]triazolo[1,5-a]pyrimidine derivatives with antitumor activity” (2008).

Columns and labels:
Assay type in all cases: functional
[1] = tested on: PC-3; assay: Growth inhibition of human PC3 cells after 48 hrs; details: PC-3, 48 h
Outline: (§1)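 NCI ~60-line screen. Cells were grown in RPMI 1640 with 5% FBS and 2 mM L-glutamine and plated at 5000–40000 cells/well. After a 24 h preincubation, five drug concentrations from DMSO stocks were added for 48 h at 37 °C. Cells were TCA-fixed, stained with SRB and read at 515 nm. GI50 was taken from time-zero and control absorbances and reported as pGI50.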

[2] = tested on: BT-549; assay: Growth inhibition of human BT549 cells after 48 hrs; details: BT-549, 48 h; outline: as §1
[3] = tested on: A498; assay: Growth inhibition of human A498 cells after 48 hrs; details: A498, 48 h; outline: as §1
[4] = tested on: CAKI-1; assay: Growth inhibition of human CAKI1 cells after 48 hrs; details: CAKI-1, 48 h; outline: as §1
[5] = tested on: HOP-62; assay: Growth inhibition of human HOP62 cells after 48 hrs; details: HOP-62, 48 h; outline: as §1
[6] = tested on: SN12C; assay: Growth inhibition of human SN12C cells after 48 hrs
Outline: (§2)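 NCI 60-line screen: cells in RPMI 1640 with 5% FBS and 2 mM L-glutamine, plated at 5000–40000 cells/well, grown 24 h (37 °C, 5% CO₂), then exposed to five 10-fold or ½-log dilutions (DMSO stock) for 48 h. Fixed with TCA (final 10% for adherent cells, 16% for suspension cells), then SRB stained with absorbance at 515 nm. GI50 from percentage growth relative to time-zero and control wells.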

[7] = tested on: MDA-MB-435; assay: Growth inhibition of human MDA-MB435 cells after 48 hrs; details: MDA-MB-435, 48 h; outline: as §1
[8] = tested on: TK-10; assay: Growth inhibition of human TK10 cells after 48 hrs; details: TK-10, 48 h; outline: as §2
[9] = tested on: MOLT-4; assay: Growth inhibition of human MOLT4 cells after 48 hrs; details: MOLT-4, 48 h; outline: as §1
[10] = tested on: U-251; assay: Growth inhibition of human U251 cells after 48 hrs; details: U-251, 48 h; outline: as §2
[11] = tested on: ACHN; assay: Growth inhibition of human ACHN cells after 48 hrs; outline: as §1
[12] = tested on: A549; assay: Growth inhibition of human A549 cells after 48 hrs; details: A549, 48 h; outline: as §1
[13] = tested on: SK-OV-3; assay: Growth inhibition of human SKOV3 cells after 48 hrs; details: SK-OV-3, 48 h; outline: as §2
[14] = Growth inhibition of human HS578T cells after 48 hrs; details: Hs-578T; outline: as §1
[15] = tested on: SK-MEL-2; assay: Growth inhibition of human SK-MEL2 cells after 48 hrs; details: SK-MEL-2, 48 h; outline: as §1
[16] = tested on: Malme-3M; assay: Growth inhibition of human MALME3M cells after 48 hrs; outline: as §1
[17] = tested on: T47D; assay: Growth inhibition of human T47D cells after 48 hrs; outline: as §2
[18] = tested on: NCI-H322M; assay: Growth inhibition of human NCI-H322M cells after 48 hrs; outline: as §1
[19] = tested on: UO-31; assay: Growth inhibition of human UO31 cells after 48 hrs; details: UO-31, 48 h; outline: as §2
[20] = tested on: SNB-19; assay: Growth inhibition of human SNB19 cells after 48 hrs; details: SNB-19, 48 h; outline: as §2
[21] = tested on: RPMI-8226; assay: Growth inhibition of human RPMI8226 cells after 48 hrs; details: RPMI-8226, 48 h; outline: as §1
[22] = tested on: CCRF-CEM; assay: Growth inhibition of human CCRF-CEM cells after 48 hrs; outline: as §1
[23] = tested on: SR; assay: Growth inhibition of human SR cells after 48 hrs; outline: as §2
[24] = read-out: Log LC50 (the source's name) (converted)

Q: Which GI50 [1] does the source give for Cn1c2ccccc2c2c(=O)n(CCCC(=O)NCC(=O)N(C(=O)NC3CCCCC3)C3CCCCC3)c3c(-c4ccccc4)nnn3c21 here?
A: Its GI50 is 22.9 µM.

Q: What about the LC50 [1] of the same compound?
A: The LC50 was over 100 µM.

Q: What about the TGI ([1]; read-out: pTGI (converted)) of the same compound?
A: Its TGI is over 100 µM.

Q: What about the GI50 [2] of the same compound?
A: Its GI50 is 26.9 µM.

Q: And the GI50 [3]?
A: Its GI50 is 30.9 µM.

Q: And the CC50 [3, 24]?
A: The CC50 was over 100 µM.

Q: What about the TGI ([3]; read-out: pTGI (converted)) of the same compound?
A: Its TGI is over 100 µM.

Q: And the GI50 [4]?
A: Its GI50 is 32.4 µM.

Q: And the LC50 (concentration killing 50% of cells) [4]?
A: Its LC50 (concentration killing 50% of cells) is over 100 µM.

Q: What about the TGI ([4]; read-out: pTGI (converted)) of the same compound?
A: The TGI was 37.2 µM.

Q: What about the GI50 [5] of the same compound?
A: Its GI50 is 15.1 µM.

Q: And the LC50 [5]?
A: Its LC50 is 87.1 µM.

Q: And the TGI ([5]; read-out: pTGI (converted))?
A: The TGI was 36.3 µM.

Q: And the GI50 [6]?
A: Its GI50 is 19.5 µM.

Q: What about the LC50 [6] of the same compound?
A: Its LC50 is over 100 µM.

Q: What about the TGI ([6]; read-out: pTGI (converted)) of the same compound?
A: Its TGI is 50.1 µM.

Q: And the GI50 [7]?
A: The GI50 was 25.1 µM.

Q: What about the LC50 [7] of the same compound?
A: The LC50 was over 100 µM.

Q: And the TGI ([7]; read-out: pTGI (converted))?
A: The TGI was over 100 µM.

Q: What about the GI50 [8] of the same compound?
A: The GI50 was over 100 µM.

Q: And the LC50 [8]?
A: Its LC50 is over 100 µM.

Q: And the TGI ([8]; read-out: pTGI (converted))?
A: The TGI was over 100 µM.

Q: What about the GI50 [9] of the same compound?
A: Its GI50 is 14.5 µM.

Q: And the LC50 [9]?
A: The LC50 was over 100 µM.

Q: What about the TGI ([9]; read-out: pTGI (converted)) of the same compound?
A: The TGI was over 100 µM.

Q: What about the GI50 [10] of the same compound?
A: The GI50 was 12.3 µM.

Q: What about the LC50 [10] of the same compound?
A: The LC50 was over 100 µM.

Q: What about the TGI ([10]; read-out: pTGI (converted)) of the same compound?
A: The TGI was 38 µM.

Q: What about the GI50 [11] of the same compound?
A: Its GI50 is 26.3 µM.

Q: And the LC50 [11]?
A: Its LC50 is over 100 µM.

Q: And the TGI ([11]; read-out: pTGI (converted))?
A: Its TGI is over 100 µM.

Q: What about the GI50 [12] of the same compound?
A: Its GI50 is 38 µM.

Q: What about the CC50 [12, 24] of the same compound?
A: The CC50 was over 50.1 µM.

Q: And the TGI ([12]; read-out: pTGI (converted))?
A: Its TGI is over 50.1 µM.

Q: What about the LC50 [13] of the same compound?
A: Its LC50 is 33.9 µM.

Q: And the TGI ([13]; read-out: pTGI (converted))?
A: The TGI was 18.6 µM.

Q: And the GI50 [14]?
A: The GI50 was 9.33 µM.

Q: And the LC50 (50% lethal concentration) [14]?
A: Its LC50 (50% lethal concentration) is over 100 µM.

Q: What about the TGI ([14]; read-out: pTGI (converted)) of the same compound?
A: The TGI was over 100 µM.

Q: And the GI50 [15]?
A: The GI50 was 33.1 µM.

Q: And the LC50 [15]?
A: Its LC50 is over 100 µM.

Q: What about the TGI ([15]; read-out: pTGI (converted)) of the same compound?
A: The TGI was over 100 µM.

Q: What about the GI50 [16] of the same compound?
A: Its GI50 is 46.8 µM.

Q: What about the LC50 [16] of the same compound?
A: Its LC50 is over 100 µM.

Q: And the TGI ([16]; read-out: pTGI (converted))?
A: Its TGI is over 100 µM.

Q: What about the CC50 [17, 24] of the same compound?
A: The CC50 was over 100 µM.

Q: And the TGI ([17]; read-out: pTGI (converted))?
A: The TGI was over 100 µM.

Q: And the GI50 [18]?
A: The GI50 was over 100 µM.

Q: And the LC50 [18]?
A: The LC50 was over 100 µM.

Q: What about the TGI ([18]; read-out: pTGI (converted)) of the same compound?
A: The TGI was over 100 µM.

Q: What about the GI50 [19] of the same compound?
A: Its GI50 is 31.6 µM.

Q: And the LC50 [19]?
A: Its LC50 is over 100 µM.

Q: What about the TGI ([19]; read-out: pTGI (converted)) of the same compound?
A: The TGI was over 100 µM.

Q: And the LC50 [20]?
A: The LC50 was over 100 µM.

Q: What about the TGI ([20]; read-out: pTGI (converted)) of the same compound?
A: The TGI was over 100 µM.

Q: And the GI50 [21]?
A: The GI50 was 4.27 µM.

Q: And the LC50 [21]?
A: The LC50 was 97.7 µM.

Q: And the TGI ([21]; read-out: pTGI (converted))?
A: Its TGI is 21.4 µM.

Q: And the GI50 [22]?
A: Its GI50 is 8.32 µM.

Q: What about the LC50 [22] of the same compound?
A: Its LC50 is over 100 µM.

Q: What about the TGI ([22]; read-out: pTGI (converted)) of the same compound?
A: Its TGI is 57.5 µM.

Q: What about the GI50 [23] of the same compound?
A: Its GI50 is 3.02 µM.

Q: What about the LC50 [23] of the same compound?
A: Its LC50 is 8.51 µM.

Q: What about the TGI ([23]; read-out: pTGI (converted)) of the same compound?
A: The TGI was 5.13 µM.
